Experimental data from ChEMBL document CHEMBL3414461, “Clerodane type diterpene as a novel antifungal agent from Polyalthia longifolia var. pendula” (Eur J Med Chem, 2015).
Values after ≈ are worked out from the molar mass of the structure shown. Active and inactive are the calls of the source. No cut-off for these calls is given here.

Columns and labels:
Candida albicans [1] = assay: Antifungal activity against Candida albicans NCIM 3557 assessed as inhibition of 50% germ tube formation; format: functional
Candida albicans [2] = assay: Antifungal activity against Candida albicans NCIM 3557 after 24 to 48 hrs by microbroth dilution method; format: functional
Outline: (§1)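 Broth microdilution per CLSI. DMSO stock diluted 1:40 in YPG medium, then two-fold serial dilution across […] range. Inoculum: log-phase yeast cells (~2 × 10^4 cfu/mL) grown in YPG broth, or spores for phytopathogens. Incubated 24–48 h; growth read as absorbance at 600 nm. MIC is the lowest concentration giving >90% growth inhibition versus control; IC50 is the concentration giving 50% inhibition.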

Fusarium oxysporum = assay: Antifungal activity against Fusarium oxysporum NCIM 1043 after 24 to 48 hrs by microbroth dilution method; format: functional; outline: as §1
Nakaseomyces glabratus = assay: Antifungal activity against Candida glabrata NCIM 3237 after 24 to 48 hrs by microbroth dilution method; format: functional; outline: as §1
Cryptococcus neoformans = assay: Antifungal activity against Cryptococcus neoformans NCIM 3542 after 24 to 48 hrs by microbroth dilution method; format: functional; outline: as §1
Neurospora crassa = assay: Antifungal activity against Neurospora crassa NCIM 870 after 24 to 48 hrs by microbroth dilution method; format: functional; outline: as §1
Candida albicans [3] = assay: Antifungal activity against Candida albicans NCIM 3471 after 24 to 48 hrs by microbroth dilution method; format: functional; outline: as §1
Aspergillus niger = assay: Antifungal activity against Aspergillus niger NCIM 628 after 24 to 48 hrs by microbroth dilution method; format: functional; outline: as §1
Aspergillus fumigatus = assay: Antifungal activity against Aspergillus fumigatus NCIM 902 after 24 to 48 hrs by microbroth dilution method; format: functional; outline: as §1
[4] = Cytotoxicity against sheep RBC assessed as haemolytic activity at 1200 uM after 2 hrs by spectrophotometry; format: cell-based, Ovis aries, Erythrocyte; settings: sheep red blood cells, read-out: Activity
Outline: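 Sheep RBCs washed with PBS (pH 7.0), resuspended to a 4% suspension, mixed 1:1 with PBS containing test compound. Incubated 37 °C for 2 h, centrifuged 2000 rpm for 5 min, supernatant absorbance read at 545 nm. PBS set as 0% lysis and 0.1% Triton X-100 as 100%. Percent haemolysis calculated relative to these; triplicates averaged.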

Candida albicans [5] = assay: Induction of ROS generation in Candida albicans NCIM 3557 at 50.3 to 201.2 uM after 200 mins by DHR123 staining-based fluorescence assay; format: functional, organism-based
Outline: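 1×10^6 C. albicans NCIM3557 cells grown in YPG broth with compound at 37 °C for 200 min. Cells washed, then DHR123 added at […] final (from ethanol stock) in PBS for 30 min. Cells washed, resuspended in PBS, and fluorescence read (ex 480/em 525 nm) by epifluorescence microscopy. Untreated cells served as negative control and H2O2-treated cells as positive control.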

Candida albicans [6] = assay: Induction of ROS generation in Candida albicans NCIM 3557 at 25.2 to 100.6 uM after 60 mins by DCFH-DA staining-based fluorescence assay; format: functional, organism-based

| Concentration for 50% inhibition of germ tube formation (IC50) (Candida albicans [1]) | MIC90 (Candida albicans [2]) | MIC90 (Fusarium oxysporum) | MIC90 (Nakaseomyces glabratus) | MIC90 (Cryptococcus neoformans) | MIC90 (Neurospora crassa) | MIC90 (Candida albicans [3]) | MIC90 (Aspergillus niger) | MIC90 (Aspergillus fumigatus) | Structure (SMILES) | hemolysis at 2 h, 1200 µM [4] | Activity (Candida albicans [5]) | Activity (Candida albicans [6]) |
| --- | --- | --- | --- | --- | --- | --- | --- | --- | --- | --- | --- | --- |
| 191.6 µM | > 600 µM | > 600 µM | > 600 µM | > 600 µM | > 600 µM | > 600 µM | > 600 µM | > 600 µM | C[C@@H]1CC[C@]2(C)[C@H](CC[C@@H]3O[C@@]32C)[C@@]1(C)CCC1=CC(=O)O[C@@H]1O | < 15% |  |  |
| 25.14 µM | 50.3 µM (≈ 16 µg/mL) | 805 µM (≈ 256 µg/mL) | 805 µM (≈ 256 µg/mL) | 101 µM (≈ 32 µg/mL) | 201 µM (≈ 64.1 µg/mL) | 805 µM (≈ 256 µg/mL) | 805 µM (≈ 256 µg/mL) | 805 µM (≈ 256 µg/mL) | CC1=CCC[C@@H]2[C@@](C)(CCC3=CC(=O)O[C@@H]3O)[C@H](C)CC[C@@]12C | < 15% | Active | Active |
| 177.8 µM | > 600 µM | > 600 µM | > 600 µM | > 600 µM | > 600 µM | > 600 µM | > 600 µM | > 600 µM | CC(=O)OC1OC(=O)C=C1CC[C@@]1(C)[C@H](C)CC[C@@]2(C)C(C)=CCC[C@H]12 (mixture of isomers) | < 15% |  |  |
| 153.1 µM | > 600 µM | > 600 µM | > 600 µM | > 600 µM | > 600 µM | > 600 µM | > 600 µM | > 600 µM | CC1=CCC[C@@H]2[C@@](C)(CCC3=CC(=O)OC3OC(=O)OC(C)(C)C)[C@H](C)CC[C@@]12C (mixture of isomers) | < 15% |  |  |
